Screening results (PubChem BioAssay)
This is a sample that favours compounds with a hit; in the whole collection about 2.4% have one here.
ABHD4 inh = inhibits mouse alpha/beta hydrolase domain 4; purified mABHD4, FP-Rh probe fluorescence polarization; hit rate 0.54% among 370,000; inhibition, % at 8.92 µM; Q8VD66; AID 720543;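 active = inhibition exceeding the mean over every tested compound plus 3 SD, cut at about 30% in these data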
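Test system: mouse ABHD4 enzyme, wild type. Reagent: FP-Rh fluorescent activity-based probe, added after compound pre-incubation. Timing: pre-incubation 45 min, probe exposure 60 min, at 25 °C. Technique: FP readout, ex 525 nm / em 598 nm. Benchmarks: high control S159A mutant with DMSO, low control median of compound wells.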
SIAE inh = blocks human sialic acid acetylesterase. Q9HAT2. SIAE FP-Rh probe binding, fluorescence polarization. inhibition, % at 9.66 µM. hit rate 0.69% among 370,000. AID 1053197;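 active = inhibition above a cutoff: mean of compounds within the control limits plus 3 SD of those, cut at about 17% in these data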
GASC-1 inh = human JMJD2C demethylase inhibition; GST-JMJD2C(1-420) H3K9me3 demethylation, DELFIA europium; hit rate 0.069% among 330,000; Q9H3R0; inhibition, % at 2.35 µM;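 active = more than half of a compound's replicate wells show inhibition beyond 50%, single wells judged on their own value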;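 note: signal counts dimethyl H3K9 product captured on neutravidin plate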
Target sequence (Q9H3R0 1-420 limits assumed): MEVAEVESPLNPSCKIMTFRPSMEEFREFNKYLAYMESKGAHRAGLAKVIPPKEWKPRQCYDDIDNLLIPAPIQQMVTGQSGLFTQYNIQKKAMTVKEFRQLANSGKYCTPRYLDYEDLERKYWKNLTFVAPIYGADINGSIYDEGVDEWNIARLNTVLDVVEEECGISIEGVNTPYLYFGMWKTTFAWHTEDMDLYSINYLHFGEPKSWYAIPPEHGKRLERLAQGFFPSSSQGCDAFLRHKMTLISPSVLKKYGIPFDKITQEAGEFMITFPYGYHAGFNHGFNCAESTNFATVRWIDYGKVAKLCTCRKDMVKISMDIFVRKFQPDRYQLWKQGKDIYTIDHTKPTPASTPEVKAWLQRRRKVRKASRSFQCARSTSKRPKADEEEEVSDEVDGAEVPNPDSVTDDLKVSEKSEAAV
HTRA1 inhibitor = HTRA1 (human) protease inhibition; Q92743; recombinant HTRA1, FP-rhodamine activity-based probe, fluorescence polarization; inhibition, % at 5.96 µM; hit rate 0.5% among 340,000; in the data active = inhibition above about 36%
PRMT1 FP inh = PRMT1 (human) inhibition, primary screen | recombinant PRMT1, activity-based probe fluorescence polarization | inhibition, % at 2.79 µM | hit rate 1.3% among 370,000 | AID 652257;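 active = inhibition above about 21% made by adding two undisclosed values, limit read from the data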
mABHD4 conf = confirmation of mouse ABHD4 inhibitors | shares compounds with ABHD4 inh | purified mABHD4, FP-Rh probe fluorescence polarization | inhibition, % at 8.92 µM | hit rate 55% among 1,800;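 active = mean inhibition across replicates above the hit cutoff set in the primary screen, cut at about 30% in these data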
Each line names hits and unclear results; the compound was inactive in the other large screens (follow-up assays come after a bar, where shown).

Cc1cc(C(=O)O)ccc1-c1ccc(/C=C2\NC(=O)N(Cc3ccc(F)cc3)C2=O)o1	ABHD4 inh 30 | mABHD4 conf 78
CCNC(=O)c1sc(=S)n(CC)c1N	none
COCC1OC(OC(C)C(O)c2cnc3nc(N)[nH]c(=O)c3n2)C(O)C(OC)C1O (stereo unspecified)	none (no result: GASC-1 inh, HTRA1 inhibitor)
O=C1c2ccccc2C(=O)c2cc(S(=O)(=O)Nc3ccccc3)ccc21	ABHD4 inh 40 | mABHD4 conf 53
COc1cc(F)ccc1-c1csc(C(C)(O)c2ccccc2)n1 (stereo unspecified)	none (no result: GASC-1 inh, HTRA1 inhibitor)
COc1ccc(-c2nc(N/N=C(\C)c3ccc(O)cc3)c3ccccc3n2)cc1	ABHD4 inh 32 | mABHD4 conf inactive
CCN(CC)S(=O)(=O)c1ccc(N/N=C/c2ccccc2OCC(=O)O)c([N+](=O)[O-])c1	ABHD4 inh 35 | mABHD4 conf 44
CCOC(=O)c1c(-c2ccccc2)[nH]c2ccc(O)cc12	ABHD4 inh 31 | mABHD4 conf 42
Cc1ccc(-n2c(-c3ccccc3)c[nH]c2=S)cc1	none
Nc1ccc2c(c1)C(=O)c1ccc(N)cc1-2	ABHD4 inh 30 (no result: GASC-1 inh) | mABHD4 conf 37
Nc1ccc2ccc(N)cc2c1	ABHD4 inh 35 (no result: GASC-1 inh, HTRA1 inhibitor) | mABHD4 conf inactive
Cc1ccc(S(=O)(=O)/N=C2\C=C(NS(=O)(=O)c3ccccc3)C(=O)c3ccccc32)c(C)c1	ABHD4 inh 50 (no result: GASC-1 inh) | mABHD4 conf 36
COc1ccccc1NS(=O)(=O)c1ccc(N/N=C/c2ccccc2OCC(=O)O)c([N+](=O)[O-])c1	ABHD4 inh 60 | mABHD4 conf 61
O=C(CCc1nc2ccccc2s1)OCC(=O)c1ccccc1	none
COc1cccc(-c2nc(NCC3CCCO3)c3ccccc3n2)c1O (stereo unspecified)	ABHD4 inh 33 | mABHD4 conf 34
Nc1ccc2cc3ccccc3cc2c1	none (no result: GASC-1 inh)
Cc1cc(C(=O)N/N=C/c2cc(Cl)cc([N+](=O)[O-])c2O)c2ccccc2n1	ABHD4 inh 32 | mABHD4 conf 37
CCCC1CCC2(CC1)CCC2OC(=O)Nc1ccc(C)cc1 (stereo unspecified)	none (no result: GASC-1 inh, HTRA1 inhibitor)
Nc1ccc(N(CCO)CCO)cc1	none
O=C(CCc1ccc(S(=O)(=O)NCCc2ccccc2)cc1)NCc1ccc2c(c1)OCO2	none
C=CCNc1ccc2c(c1)OC[C@@H](CC(C)C)NS2(=O)=O	none (no result: GASC-1 inh, HTRA1 inhibitor)
CCC(C)Nc1nc(-c2cccc(OC)c2O)nc2ccccc12 (stereo unspecified)	ABHD4 inh 34 | mABHD4 conf 37
Nn1c(SCC(=O)Nc2cccc3ccccc23)nnc1-c1cc(-c2ccc(Cl)cc2)n[nH]1	none (no result: GASC-1 inh, HTRA1 inhibitor)
Cc1cc(NCCCCCCCNc2cc(C)nc3cc([N+](=O)[O-])ccc23)c2ccc([N+](=O)[O-])cc2n1	ABHD4 inh 32 (no result: GASC-1 inh) | mABHD4 conf 40
O=c1c2ccccc2[nH]c2ccc(O)cc12	ABHD4 inh 41 | mABHD4 conf inactive
CCOC(=O)C(=O)Nc1nc(-c2ccc3c(c2)CCN3C(=O)C2CC2)c(C)s1	ABHD4 inh 39 | mABHD4 conf inactive
CC1c2cccn2CCN1S(=O)(=O)c1ccccc1 (stereo unspecified)	none
COc1cc([N+](=O)[O-])cc(/C=N/NC(=O)C(C)Nc2cccc3ccccc23)c1O (stereo unspecified)	ABHD4 inh 33 | mABHD4 conf 39
Cc1c(C(=O)O)sc2nc(-c3cccs3)cc(C(F)(F)F)c12	none
Nc1ccc(N=Nc2ccccc2O)c(N)c1	ABHD4 inh 39 (no result: HTRA1 inhibitor) | mABHD4 conf 40
Cc1cc2ccccn2c1C(=O)c1ccc(NN)c([N+](=O)[O-])c1	ABHD4 inh 33 | mABHD4 conf inactive
COC(=O)[C@H](CC(C)C)N1Cc2nnn(CC3CCCCC3)c2-c2cc(F)ccc2S1(=O)=O	none (no result: GASC-1 inh, HTRA1 inhibitor)
NC(=O)c1ccc(NC(=O)COc2cccc3c2CCNC3=O)cc1	ABHD4 inh 105 | mABHD4 conf inactive
CC(C)(C)c1ccc(S(=O)(=O)/N=C2\C=C(NS(=O)(=O)c3ccccc3)C(=O)c3ccccc32)cc1	ABHD4 inh 36 | mABHD4 conf 60
CCCCOCCCNC(=O)C[C@H]1C[C@@]2(C(=O)OC)C(=C[C@H](C3CCCC3)O[C@@H]2C)N(Cc2cccc3ccccc23)C1=O	none (no result: GASC-1 inh, HTRA1 inhibitor)
CC[C@H](CCCc1ccc(OC)cc1)CCC(=O)N1CCOCC1	none (no result: GASC-1 inh, HTRA1 inhibitor)
O=C(O)c1cccc(NS(=O)(=O)c2ccc3c(c2)C(=O)c2ccccc2C3=O)c1	ABHD4 inh 45 | mABHD4 conf 37
CC(C)OC(=O)CSc1nnc(-c2cnccn2)n1C	ABHD4 inh 116 | mABHD4 conf inactive
CCCCNc1c(-c2cccc(-c3ccc(OC)cc3)c2)nc2ccc(C)cn12	ABHD4 inh 30 | mABHD4 conf 35
Cc1cc(C)cc(C(=O)OCCN(C)C2CN(Cc3cn(Cc4ccc([N+](=O)[O-])cc4)nn3)S(=O)(=O)C2)c1 (stereo unspecified)	none (no result: GASC-1 inh, HTRA1 inhibitor)
C/C(=N\Nc1nc2ccccc2s1)c1ccc(Br)s1	ABHD4 inh 33 | mABHD4 conf inactive
COc1ccc(-n2c(SCC(=O)N3CCCCC3C)nnc2-c2ccncc2)cc1 (stereo unspecified)	none (no result: GASC-1 inh, HTRA1 inhibitor)
Cc1c(Br)c(=O)oc2c(Br)c(O)ccc12	none
CC1=NN(c2nc(-c3ccccc3)cs2)C(=O)C1	ABHD4 inh 49 | mABHD4 conf 146
Cc1ccc(OCC(=O)c2cc(C)n(-c3ccccc3)c2C)c([N+](=O)[O-])n1	none
CC1CCN(c2ccc(C(=O)O)cc2NS(=O)(=O)c2ccccc2)CC1	ABHD4 inh 37 (no result: GASC-1 inh, HTRA1 inhibitor) | mABHD4 conf 39
O=C(NC1CCCCN(Cc2cccc(F)c2)C1=O)c1cccc(F)c1 (stereo unspecified)	none (no result: GASC-1 inh, HTRA1 inhibitor)
CCN(CCNCC(O)COc1ccccc1C(C)C)c1cccc(C)c1 (stereo unspecified)	ABHD4 inh 32 | mABHD4 conf 41
CC(Sc1nnc(NC2CC2)s1)C(=O)Nc1ccc(N2CCOCC2)cc1 (stereo unspecified)	none (no result: GASC-1 inh)
CC(CNc1ccccc1O)C(=O)O (stereo unspecified)	ABHD4 inh 34, PRMT1 FP inh 23 | mABHD4 conf inactive
CCOC(=O)N1CCN(C(=O)C[C@H]2C[C@@]3(C(=O)OC)C(=C[C@H](COCc4ccccc4)O[C@@H]3C)N(Cc3ccccc3)C2=O)CC1	none (no result: GASC-1 inh, HTRA1 inhibitor)
CCOC(=O)c1ccc2c(c1)N(C)C(=O)c1ccccc1S2	none (no result: ABHD4 inh, SIAE inh, PRMT1 FP inh)
O=C(OCc1ccccc1)N1CCC2CC1c1ccc(N3CCN(Cc4ccccc4)CC3)cc12 (stereo unspecified)	none (no result: GASC-1 inh, HTRA1 inhibitor)
CC(=O)C1CCC2C3CC=C4CC(SC(=N)N)CCC4(C)C3CCC12C (stereo unspecified)	ABHD4 inh 46 (no result: GASC-1 inh) | mABHD4 conf 38
